Data reported in ChEMBL document CHEMBL1132406, “Synthesis and structure-activity relationships of phenylenebis(methylene)-linked bis-azamacrocycles that inhibit HIV-1 and HIV-2 replication by antagonism of the chemokine receptor CXCR4” (J Med Chem, 1999).

Experiments:
[1] = test system: Human immunodeficiency virus 1; assay: Antiviral effective concentration for Inhibitory activity on HIV-1(IIIB) replication in MT-4 cells; assay type: functional, organism-based; settings: Human immunodeficiency virus 1, MT4
Summary of the method: (§1)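 MT-4 cells infected at MOI 0.01 (100 × CCID50) with HIV-1 (IIIB) or HIV-2 (ROD) in presence of graded compound concentrations; antiviral and cytotoxicity run in parallel, CC50 on mock-infected cells. After 5 days of growth, viable cells counted by MTT colorimetry. EC50 = concentration protecting 50% of infected cells from cytopathicity; values averaged over several experiments.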

MT4 = assay: 50% cytotoxic concentration was tested against HIV infected MT-4 cells; assay type: functional; settings: Homo sapiens, in the assay text read “mock-infected” for “HIV infected”; summary of the method: as §1
[2] = test system: Human immunodeficiency virus 2; assay: Antiviral effective concentration for Inhibitory activity on HIV-2(ROD) replication in MT-4 cells; assay type: functional, organism-based; settings: Human immunodeficiency virus 2, MT4; summary of the method: as §1
[3] = target: C-X-C chemokine receptor type 4 (Homo sapiens, UniProt P61073); assay: Inhibitory activity against CXCR4-specific monoclonal antibody 12G5 (mAb-12G5) binding to human chemokinin receptor CXCR4 in lymphocytic SUP-T1 cells; assay type: cell-based
Sequence of C-X-C chemokine receptor type 4 (P61073 whole entry): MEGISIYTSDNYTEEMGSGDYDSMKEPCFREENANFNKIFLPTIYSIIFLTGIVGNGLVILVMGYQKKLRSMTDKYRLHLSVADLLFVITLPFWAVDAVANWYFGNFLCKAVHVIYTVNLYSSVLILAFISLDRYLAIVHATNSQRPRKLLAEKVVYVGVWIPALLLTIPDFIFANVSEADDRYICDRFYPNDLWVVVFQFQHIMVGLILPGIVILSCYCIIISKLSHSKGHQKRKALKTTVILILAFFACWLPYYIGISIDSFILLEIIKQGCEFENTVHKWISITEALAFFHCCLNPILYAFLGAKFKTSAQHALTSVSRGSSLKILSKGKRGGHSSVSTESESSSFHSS
Summary of the method: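 SUP-T1 cells preincubated with compound or PBS 15 min at room temperature, washed, then exposed to CXCR4 mAb 12G5 for 30 min, washed, stained with FITC goat anti-mouse antibody for 30 min at room temperature. Flow cytometry measured percent positive cells and MFI; inhibition derived from MFI, IC50 calculated.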

Structure (SMILES)	EC50 [1]	CC50 (MT4)	EC50 [2]	IC50 [3]
c1cc2nc(c1)CCNCCCN(Cc1ccc(CN3CCCNCCc4cccc(n4)CCNCCC3)cc1)CCCNCC2	421 nM	142 µM	1210 nM	–
c1cc2nc(c1)CNCCN(Cc1ccc(CN3CCNCc4cccc(n4)CNCC3)cc1)CCNC2	524 nM	8.5 µM	127 nM	4.36 µM
c1cc2nc(c1)CCNCCN(Cc1ccc(CN3CCNCCc4cccc(n4)CCNCC3)cc1)CCNCC2	0.8 nM	194 µM	1.6 nM	0.001 µM
c1cc(CN2CCNCc3cccc(n3)CNCC2)cc(CN2CCNCc3cccc(n3)CNCC2)c1	97.1 nM	30 µM	2.5 nM	–
c1cc(CN2CCCNCCNCCCNCC2)ccc1CN1CCCNCCNCCCNCC1	–	> 421 µM	–	–
Clc1cc2nc(c1)CNCCCN(Cc1ccc(CN3CCCNCc4cc(Cl)cc(n4)CNCCC3)cc1)CCCNC2	751 nM	17.8 µM	759 nM	5.74 µM
c1cc(CN2CCCNCCOCCNCCC2)ccc1CN1CCCNCCOCCNCCC1	4490 nM	> 244 µM	–	–
c1cc(CN2CCCSCCSCCCNCC2)ccc1CN1CCCSCCSCCCNCC1	> 6840 nM	6.8 µM	> 6840 nM	> 35 µM
COc1cc2nc(c1)CNCCCN(Cc1ccc(CN3CCCNCc4cc(OC)cc(n4)CNCCC3)cc1)CCCNC2	3100 nM	216 µM	8460 nM	–
c1cc2cc(c1)CNCCCN(Cc1ccc(CN3CCCNCc4cccc(c4)CNCCC3)cc1)CCCNC2	7960 nM	133 µM	–	–
c1cc(CN2CCCNCCNCCNCCC2)ccc1CN1CCCNCCNCCNCCC1	33.7 nM	> 421 µM	42.2 nM	0.067 µM
c1cc(CN2CCCNCCCCCNCCC2)ccc1CN1CCCNCCCCCNCCC1	9610 nM	133 µM	–	> 35 µM
c1cc(CN2CCCOCCOCCCNCC2)ccc1CN1CCCOCCOCCCNCC1	> 363000 nM	> 363 µM	> 363000 nM	> 35 µM
c1cc(CN2CCCNCc3cncc(n3)CNCCC2)ccc1CN1CCCNCc2cncc(n2)CNCCC1	30900 nM	209 µM	20700 nM	> 35 µM
c1ccc(-c2cc3nc(c2)CNCCCN(Cc2ccc(CN4CCCNCc5cc(-c6ccccc6)cc(n5)CNCCC4)cc2)CCCNC3)cc1	1750 nM	19.3 µM	–	–
c1cc2nc(c1)CNCCCN(Cc1ccc(CN3CCCNCc4cccc(n4)CNCCC3)cc1)CCCNC2	534 nM	199 µM	–	–
Oc1cc2nc(c1)CNCCCN(Cc1ccc(CN3CCCNCc4cc(O)cc(n4)CNCCC3)cc1)CCCNC2	174000 nM	200 µM	200000 nM	> 35 µM
